These results are taken from PubChem BioAssay AID686939 (The Scripps Research Institute Molecular Screening Center, 2013).

Among all 3,500 compounds or so, about 1,400 (40%) were called active. So high a share suggests a set chosen from earlier hits. Not all results are given here. A number with no mark means an inactive call.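 How the source made its calls: active means activation above the solvent-only control well mean plus 3 SD, averaged across control plates (cut at about 5.2% in these data); inactive means the rest.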

A short description of this assay: nonselective transcriptional activators, VP16 reporter – cell-based, pG5luc, luminescence, high throughput, counter-screen for SMARCA2 (BRM) activator project (AID 686939). Conditions: HEK293 GAL4-VP16 pG5luc reporter, luciferase luminescence; at 9.1 µM; active compounds read high; scaled: DMSO wells 0%, SAHA wells 100%. Summed up: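 system = 293 cells carrying GAL4-VP16 plus UAS-luciferase reporter | input = 2,500 transfected 293 cells per well | doses = one dose, 9.1 µM nominal | incubation = 24 h exposure, 37 °C, 5% CO2, One-Glo 15 min RT | measured by = One-Glo luciferase luminescence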
A general note: A counterscreen serves to expose hits that act by an unwanted route or on another target.
Take `COc1ccc(-c2cc3ncccc3cn2)cc1`: the activation was 9.76% (active).
To `COc1ccc(-c2csc(Cc3nc(O)cs3)n2)cc1` belongs 19.6% (active).
For the compound `CC(=O)Oc1ccc(C(=O)Nc2nccs2)cc1`, the activation is 5%.
To `COc1ccc(NC(=O)c2sccc2SCC#N)cc1` belongs 2.71%; to `CCC1CCC/C1=N\NC(=O)c1ccc(Cl)cc1` (stereo not given), 0.4%; to `COCn1c(COc2ccccc2)nc2ccccc21`, 3.98%.
In the case of `Cn1cccc1/C=N/NC(=O)c1ccc(OC(F)(F)C(F)F)cc1`, the activation was 3.99%.
`CCC(C)N(C)C1CCN(C(=S)Nc2ccc(OC)cc2)CC1` (stereo not given): the activation was 1.62%.
To `CCCCn1nnnc1C(c1cc2ccccc2o1)N(C)Cc1ccc(Cl)c(Cl)c1` (stereo not given) belongs 1.67%; to `O=C(c1cc(-c2ccc(O)cc2)on1)N1CCOCC1`, 6.96% (active).
To `Cc1nc(N=C(N)N)nc2c(C)cccc12` belongs 0.25%; to `Cc1cc(-c2n[nH]c(=S)n2/N=C/C(Br)=C/c2ccccc2)n[nH]1`, 4.37%.
On to `O=C(O)c1cccc(N=NN2CCCCCC2)c1`, for which the activation was 13.9% (active).
On to `O=C(c1cc(-c2ccccc2O)on1)N1CCCC1`, for which the activation was 9.74% (active).
To `CCOC(=O)c1c(C)[nH]c(C2=NNC(=NC(C)COC)SC2)c1C` (stereo not given) belongs 8.27% (active); to `Cc1c(NC(=O)CSc2cccc3cccnc23)c(=O)n(-c2ccccc2)n1C`, -2.03%; to `Cn1c(-c2ccc(F)cc2)cc2onc(-c3ccccc3Cl)c2c1=O`, 9.37% (active).
With `COc1ccc(CC2c3cc(OC)c(OC)cc3CC[N+]2(C)CCC(=O)OCCCCCOC(=O)CC[N+]2(C)CCc3cc(OC)c(OC)cc3C2Cc2ccc(OC)c(OC)c2)cc1OC` (stereo not given) the figure was 1.23%; with `Cc1noc(C)c1S(=O)(=O)N(C)C[C@H]1Oc2c(NC(=O)Nc3ccc4c(c3)OCO4)cccc2C(=O)N([C@H](C)CO)C[C@@H]1C`, 0.03%; with `CCCn1c(=O)c2ccccc2n2c(SCC(=O)/C(C#N)=C(\C)N)nnc12`, -0.93%.
With `CC(=O)Nc1ccc(Nc2c3ccccc3nc3ccccc23)cc1` the figure was 1.5%; with `COC(=O)c1ccc(/C=C2/C(=O)Oc3ccccc32)cc1`, -0.16%; with `COC(=O)c1sc(-c2ccc(C(C)(C)C)cc2)cc1NC(=O)/C=C/C(=O)O`, 4.46%.
Regarding `O=C1/C(=C\c2ccc([N+](=O)[O-])cc2)CS(=O)(=O)C/C1=C/c1ccc([N+](=O)[O-])cc1`, the activation was -4.02%.
With `O=C(CCCc1ccccc1)NCc1ccccc1` the figure was 2.83%.
`O=C(Nc1ccc(NC(=O)c2cccs2)cn1)c1ccco1`: the activation is 11.6% (active).
With `COc1ccccc1OCC(=O)O/N=C(\N)c1ccccn1` the figure was 4.97%; with `COC(=O)C1C(=O)c2c([nH]c(C(=O)OCCSC)c2C)CC1C` (stereo not given), 11.8% (active); with `O=C(Nc1ccc2nccnc2c1)c1ccco1`, 6.58% (active).
Regarding `Cc1ccc(C(=O)CSc2ccccc2C(=O)O)cc1`, the activation was 6.75% (active).
As for `Cc1cccc(CSc2ccc(-c3cccs3)nn2)c1`, the activation is 3.46%.
With `COc1ccc2ccccc2c1CNCc1ccccn1`, the activation was 4.06%.
With `COc1ccc2nc(/N=C(\N)NC(=O)Nc3ccccc3)nc(C)c2c1` the figure was -0.04%.
With `CN(C)C(=S)N=c1ssc(=S)n1Cc1ccco1` the figure was 11.9% (active); with `CCCCCCOC(=O)NCC(O)c1ccccc1` (stereo not given), 9.46% (active); with `COc1ccc(C(=O)NC2=NCCS2)c(OC)c1`, 12.2% (active).
With `Cc1ccsc1-c1nc(CSCC(=O)NCCN2CCCC2)c(C)o1` the figure was 0.41%; with `CC(C)(C)C(=O)CSc1nc2ccccc2o1`, 5.87% (active).
`Cc1ccc(C(=O)Nc2nc3ccc(Cl)cc3s2)o1`: the activation was 7.07% (active).
Take `O=C(Nc1ccc(F)cc1)c1cc2c(s1)CCCC2`: the activation was 10.8% (active).
With `Cc1ccc(-n2c(SCC(=O)N3CCC(C(=O)O)CC3)nc3ccccc3c2=O)cc1C` the figure was 4.53%; with `Cn1cc(/C=C/C(=O)N2CCCC(C(=O)c3ccc(C(F)(F)F)cc3)C2)cn1` (stereo not given), 0.52%.
For the compound `O=C(NCc1ccccn1)c1cnc2sccn2c1=O`, the activation was 2.95%.
To `COc1ccc(Cn2c(C)c(C)c(C#N)c2NC(=O)Nc2ccc(F)cc2)cc1` belongs -0.19%; to `COc1ccc(C(=O)Nc2ccc3c(c2)OCO3)cc1OC`, 10.2% (active).
With `Cc1ccc(S(=O)(=O)NC(C)C(=O)NCc2ccc(Cl)cc2)cc1` (stereo not given) the figure was -0.12%; with `CC1(C)CC(=O)C=C(NCCCNC2CCCCC2)C1`, -0.02%.
With `CC(=O)Nc1cc(-c2ccc(N3CCN(C)CC3)cc2)cn2c(-c3ccc(F)cc3)cnc12`, the activation was 1.59%.
With `Cn1c2ccc(F)cc2c2nnc(NN)nc21` the figure was 0.75%; with `COc1ccc(/C=C/C(=O)Nc2ccc(C34CC5CC(CC(O)(C5)C3)C4)cc2)cc1OC`, 16.6% (active).
As for `Cc1ccccc1C#CC1=CC(=O)CC(C)(C)C1`, the activation was 1.83%.
As to `CC1(C(=O)NS(=O)(=O)C2CC2)CCCN(C(=O)CSc2ccccc2)C1` (stereo not given), the activation was -0.05%.
To `COC(=O)Cc1nnn2c1[C@H](C)[C@H](c1ccccc1[N+](=O)[O-])OCC2` belongs 1.5%.
To `Cc1ccsc1C(=O)N/N=C/c1ccc([N+](=O)[O-])cc1` belongs 14.2% (active).
To `Cc1ccc(NC(=O)c2cnc(SCC(=O)NCC3CCCO3)n(C)c2=O)cc1` (stereo not given) belongs 3.55%; to `COc1cccc(-c2nc3cc(C)ccc3o2)c1`, 3.74%.
As for `O=[N+]([O-])c1ccc2c(c1)Nc1nc3ccccc3nc1N2`, the activation is 10.8% (active).
To `Cc1ccc(NC(=O)c2cc3ccccc3o2)cc1` belongs 4.91%; to `NS(=O)(=O)c1ccccc1NC(=O)c1c(O)c2ccccc2[nH]c1=O`, 14.3% (active).
To `Cc1ccc(-c2c(C)n([O-])c3c([n+]2=O)CCC3)cc1` belongs -0.96%.
For the compound `CCOC(=O)C(C)n1cnc2c(nnn2-c2cccc(OC)c2)c1=O` (stereo not given), the activation was 4.04%.
As for `COc1ccc(N=C(C)c2sc3ccccc3c2O)cc1`, the activation is 6.57% (active).
Take `CC(=O)c1ccc(NC(=O)c2sc3nc4n(c(=O)c3c2C)CCCCC4)cc1`: the activation was 9.18% (active).
With `COC(=O)c1ccc(NCc2cc(O)ccc2O)cc1` the figure was 5.14% (active); with `CCc1cc2c(=O)c(-c3ccon3)c(N)oc2cc1OC`, 5.65% (active); with `O=C(C1CCC1)N1CCN(S(=O)(=O)c2ccc([N+](=O)[O-])cc2)CC1`, 0.6%.
To `CN(C)CCNC(=O)c1ccc(Cl)c2cc3ccccc3nc12` belongs 10.7% (active).
With `CN(C)C(CNC(=O)c1ccc(OCc2cn3ccccc3n2)cc1)c1ccco1` (stereo not given) the figure was 3.42%; with `COc1cccc(C(=O)Nc2nc3ccc(S(C)(=O)=O)cc3s2)c1`, 5.21% (active); with `CC(C)Cc1nnc(NC(=O)CCNC(=O)c2ccccc2Cl)s1`, -0.47%.
As to `COc1c(O)cc2oc(-c3ccc(O)c(O)c3)cc(=O)c2c1O`, the activation was 12.4% (active).
Regarding `COc1cccc(C(=O)Nc2cc3c(cc2Br)OCCCO3)c1`, the activation was 9.44% (active).
Turning to `O=C(Nc1nnc(CCc2ccccc2)s1)C1CCCO1` (stereo not given), the activation is 0.86%.
To `COc1cc(/C=N/NC(=O)c2ccccc2)ccc1OS(=O)(=O)c1ccccc1` belongs 0.14%; to `COc1ccc(/C(N)=N/OC(=O)Oc2ccccc2)cc1`, -0.09%.
On to `Cn1sc(=O)c2cc(S(=O)(=O)NC3CC3)ccc21`, for which the activation is 1.24%.
Turning to `Cc1nc(-c2nnc(SCC(=O)Nc3cc(C(F)(F)F)cc(C(F)(F)F)c3)n2C)cs1`, the activation was -1.04%.
On to `Cc1ccc(C(=O)NNC(=O)c2cccs2)cc1`, for which the activation was 6.36% (active).
With `Cc1ccc(F)c(NC(=O)CCc2ccccc2)c1` the figure was 5.92% (active); with `CC1CCCCN1C(=S)NCc1ccccc1` (stereo not given), -0.22%; with `O=C(NC1CCCC1)C(=O)c1c[nH]c2ccccc12`, 6.44% (active).
With `CCCCc1ccc(NC(=S)N2CCCC(CO)C2)cc1` (stereo not given) the figure was 10.3% (active); with `COCC(C)n1c(SCc2ccc(C(=O)OC)o2)nc2ccccc2c1=O` (stereo not given), 2.22%; with `CC(=O)c1sc(NC(=O)c2ccc(C)cc2)nc1C`, 8.83% (active).
As to `C=C1C(=O)[C@]23C[C@H]1CCC2[C@@]1(C)C(C[C@@H]3O)[C@](C)(C(=O)O)CC[C@@H]1O` (stereo not given in full), the activation is 1.65%.
To `CCN(CC)C(=O)CSc1nnc(-c2cccc(OC)c2)o1` belongs 2.98%; to `O=C(OCC(=O)c1cccs1)C1=COCCO1`, 7.73% (active); to `COc1cc(CN2CCC(C(N)=O)CC2)ccc1OCc1ccccc1`, 8.4% (active).
To `CN(C)c1nc(=Nc2cccc(Cl)c2)ss1` belongs 1.47%; to `CCN(CC)CCNC(=O)c1ccc(NC(=O)c2cc(-c3ccncc3)nc3ccccc23)cc1`, 1.61%.
`FC(F)(F)c1cccc(-c2nc3ccccc3n2C(c2ccccc2)c2nc3ccccc3[nH]2)c1` (stereo not given): the activation is 4.89%.
Turning to `CC(C)C[C@H]1CNC(=O)C(=O)N1C[C@H]1CCCN1C[C@H](Cc1ccc(O)cc1)N1C[C@H](CC(C)C)N(CC2CCCCCC2)C(=O)C1=O`, the activation was 0.47%.
With `CC(C)(C)c1ccc(NC(=O)NCc2ccco2)cc1`, the activation was 0.6%.
With `Cc1ccc(-c2nc3ccc(Br)cn3c2Cc2ccccc2C(F)(F)F)cc1` the figure was 7.09% (active); with `CCc1ccc(NC2Nc3cc(C)nn3S2)cc1` (stereo not given), 6.27% (active); with `Cc1cc(-n2cnc(-c3cn(C)nc3C)n2)no1`, 2.79%.
With `Cc1cc(C)c2nc3nc(C)cc(C)c3c(N)c2c1` the figure was 3.96%; with `Fc1ccc(CNc2nc3ccccc3n3nnnc23)cc1`, 2.47%.
With `COc1cccc(OCCOc2cccc(/C=N/n3cnnc3)c2)c1` the figure was 6.43% (active).
For `O=C(Nc1ccc2c(c1)CCC2)c1ccc(Br)s1`, the activation is 5.57% (active).
For `CCNC(=S)N1CCN(c2ncccn2)CC1`, the activation was -0.27%.
With `Cc1cc(C(=O)NNC(=S)Nc2ccccc2C)cs1` the figure was 8.68% (active).
To `Cc1cc(=O)[nH]c(N/N=C/c2ccc3c(c2)OCCO3)n1` belongs 3.2%.
For `Cc1cc(C)c2nc(NC(=O)C3CCCO3)sc2c1` (stereo not given), the activation is 7.97% (active).
On to `Cc1nnc(NC(=O)Cn2c(=O)sc3ccccc32)s1`, for which the activation is 0.78%.
